One test addresses Gβγ (Homo sapiens, UniProt P62873). Briefly: SPR direct binding to Gβγ with surface regeneration protocol. To be noted: for Kd: Kd (μM), surface regeneration protocol, average of N experiments; for koff: read-out: koff (×10^−4s^−1). The procedure, abridged:
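Gβ1γ2, biotinylated at the Gβ N-terminus, was captured on neutravidin amine-coupled to the sensor (2000–10000 µRIU), then blocked with 1 mM biotin. The run used 50 mM HEPES pH 7.6, 1 mM EDTA, 100 mM NaCl, 0.1% C12E10, 1 mM DTT and 1.2% DMSO at 25°C. Dilutions were injected 7 min at 50 µL/min with 10 min dissociation. Regeneration was 3×30 s MgCl2/urea/guanidine-HCl. Data were reference/blank/DMSO-corrected, fitted by a regeneration kinetic model and averaged.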

The next test deals with Gβ1His6γ2C68S (Homo sapiens, UniProt P62873). As to the kind of experiment: Non-covalent nano ESI QToF mass spectrometry of Gβγ-gallein complexes. The test is classed as binding. To be noted: collision energies that maintain some non-covalent Gβ-Gγ interactions. The procedure, abridged:
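Test compound (100 µM) mixed with 5 µM Gβ1His6γ2C68S in 20 mM ammonium acetate, pH 7.0, for 30 min at room temperature. Intact non-covalent complexes were analysed by nano-ESI QToF MS under mild ionisation at low and high collision cell voltage. The C68S mutation blocks Gγ2 lipidation, so no detergent was used.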

Test [1] concerns the target T1, Gβ1γ2 (Homo sapiens, UniProt P62873). Briefly: [3H]-gallein binding to Gβγ, spin desalting column separation. To be noted: 100 μM gallein or greater; 1 μM Gβγ.
The target of test [2] is T1, Gβ1γ2. Briefly: Surface plasmon resonance direct binding to immobilized biotinylated Gβ1γ2. For orientation: Surface plasmon resonance follows binding to a sensor surface in real time, without labels.
[3] abbreviates: Kd (μM), kinetic titration, average of N experiments.

Read-outs that look alike come from different tables or passages of the source.

What is called Kd is the equilibrium constant for the complex coming apart. A lower Kd goes with higher affinity. For `O=C1OC2(c3ccccc31)c1ccc(O)c(O)c1Oc1c2ccc(O)c1O` [Gallein, 3′, 4′, 5′, 6′-tetrahydroxyspiro[2-benzofuran-3, 9′-xanthene]-1-one], the kon on Gβγ was determined as 981 M⁻¹ s⁻¹; at Gβγ (read-out: kon (M^−1s^−1)), 926 ± 55 M⁻¹ s⁻¹; on Gβ1γ2 [2] (read-out: kon (M^−1s^−1)) it was 870 ± 112 M⁻¹ s⁻¹. The dissociation constant (Kd) at Gβγ amounted to 0.35 ± 0.03 µM; at Gβ1γ2 [2] (setting [3]), 0.407 ± 0.24 µM. Further, the koff on Gβγ turned out to be 0.00032 ± 2.7e-05 s⁻¹; at Gβ1γ2 [2] (read-out: koff (×10^−4s^−1)), 0.00035 ± 4.5e-05 s⁻¹. In addition, the “reversal of binding at higher collision energy” value at Gβ1His6γ2C68S is “fully reversed”. Further, on Gβ1γ2 [1], the maximum binding stoichiometry is 1.6 moles of gallein to 1 mole of Gβγ. Further, at Gβ1γ2 [2] (kinetic titration), the “concentration above which non-specific/multiple binding sites were observed” value is “above 30 μM”. The “koff slower than that of M201” value on Gβ1γ2 [2] (kinetic titration) was 10 fold.
With `O=C(O)C1CCCCC1c1c2ccc(=O)c(O)c-2oc2c(O)c(O)ccc12` (stereo not shown) [M119, 2-(3,4,5-trihydroxy-6-oxoxanthen-9-yl)cyclohexane-1-carboxylic acid], the Kd at Gβ1γ2 [2] (Kd (M), Equilibrium titration) was determined as 0.46 µM; at Gβ1γ2 [2] (Kd (M), Kinetic titration) it was 0.12 µM; on Gβ1γ2 [2] (average Kd), 0.276 ± 0.07 µM. On Gβ1γ2 [2] (equilibrium analysis, Rmax(obs) fit to 1:1 Langmuir isotherm, single data set), the “Ka (association constant)” value was determined as 2.16e+06 M⁻¹. The koff at Gβ1γ2 [2] (read-out: koff (s^−1), Kinetic titration) stood at 0.00012 s⁻¹; on Gβ1γ2 [2] (read-out: koff (×10^−4s^−1)) it was 0.0002 ± 8e-05 s⁻¹. In addition, the kon on Gβ1γ2 [2] (read-out: kon (M^−1s^−1)) was determined as 830 ± 200 M⁻¹ s⁻¹; on Gβ1γ2 [2] (read-out: kon (M^−1s^−1), Kinetic titration), 1027 ± 8 M⁻¹ s⁻¹.
For `Nc1cccc(Nc2cc(S(=O)(=O)O)c(N)c3c2C(=O)c2ccccc2C3=O)c1` [compound 372, 1-amino-4-(3-aminoanilino)-9,10-dioxoanthracene-2-sulfonic acid], the Kd at Gβγ stood at 2.7 ± 0.45 µM; on Gβ1γ2 [2] (setting [3]), 2 ± 0.3 µM. The figures for the koff at Gβγ and on Gβ1γ2 [2] (read-out: koff (×10^−4s^−1)) were 0.00082 ± 0.00051 s⁻¹ and 0.00086 ± 0.00024 s⁻¹, respectively. Also, the kon amounted to 267 ± 137 M⁻¹ s⁻¹ on Gβγ (read-out: kon (M^−1s^−1)) and 390 ± 93 M⁻¹ s⁻¹ on Gβ1γ2 [2] (read-out: kon (M^−1s^−1)). Moreover, on Gβ1γ2 [2] (kinetic titration), the “concentration above which non-specific/multiple binding sites were observed” value is > 20 µM. For the same compound, the “koff slower than that of M201” value at Gβ1γ2 [2] (kinetic titration) is 10 fold.
On to “SIGK(L9A): Control peptide, non-binding in the ELISA experiments (SIGKAFKIAGYPDYD) [reference compound]”, for which the “SPR response associated with binding to Gβγ” value with Gβ1γ2 [2] (control peptide, data not shown) is “did not elicit a response”.

These data come from article PMC3140432 (Biochimica et biophysica acta, 2011).
